High-throughput results from PubChem.
Most compounds without a hit are left out; they make up all but 1.7% or so of the library.
Hck-Nef inh: inhibitors of Nef-activated human Hck kinase, primary screen, biochemical, Z-Lyte FRET, 384-well, Hck-YEEI | Tyrosine-protein kinase HCK (Homo sapiens), P08631 | 220,000 tested, 0.68% active | inhibition, % at 20 µM | Recombinant Hck-YEEI plus Nef, Z-Lyte FRET kinase assay | AID 463187, 2010;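 active means Hck-Nef kinase inhibition above about 50%, limit read from the data; inactive means inhibition below that limit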
Target sequence (P08631 whole entry, looked up): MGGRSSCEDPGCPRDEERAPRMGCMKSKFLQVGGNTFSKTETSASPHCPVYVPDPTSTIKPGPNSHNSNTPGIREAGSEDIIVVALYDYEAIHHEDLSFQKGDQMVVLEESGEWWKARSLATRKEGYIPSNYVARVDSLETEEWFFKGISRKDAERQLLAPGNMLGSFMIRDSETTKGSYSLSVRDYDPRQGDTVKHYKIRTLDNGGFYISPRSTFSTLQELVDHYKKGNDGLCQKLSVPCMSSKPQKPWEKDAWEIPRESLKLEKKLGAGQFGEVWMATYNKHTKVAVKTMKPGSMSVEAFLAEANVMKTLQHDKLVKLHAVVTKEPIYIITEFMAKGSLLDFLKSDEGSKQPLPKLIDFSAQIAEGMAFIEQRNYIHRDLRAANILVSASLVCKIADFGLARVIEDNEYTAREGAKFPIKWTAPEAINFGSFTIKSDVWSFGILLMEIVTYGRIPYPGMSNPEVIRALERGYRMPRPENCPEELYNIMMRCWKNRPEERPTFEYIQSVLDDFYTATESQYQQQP
Runt-CBFb FRET: inhibitors of RUNX1 Runt–CBFb binding, primary screen, biochemical, FRET, Cerulean-Runt, Venus-CBFb, uHTS; Runt-related transcription factor 1 (Homo sapiens) + Core-binding factor subunit beta …; Cerulean-Runt/Venus-CBFb FRET ratio 530/480, 1 h; inhibition, % at 20 µM; 220,000 tested, 0.46% active; AID 1496, 2009;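 active means inhibition over about 50% at 20 µM in the single-dose screen, limit read from the data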
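Buffer or medium: Tris pH 7.5 buffer with BSA. Assay system: Cerulean-labeled Runt domain protein. Amount: each fluorescent fusion protein 100 nM. Read-out basis: loss of energy transfer signal. Incubation: 1 h compound exposure, room temperature. Probe or stimulus: Venus-CBFb binding partner, 100 nM. Detection: FRET, excitation 422 nm, emission at 530 and 480 nm.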
Runt-SMMHC FRET: inhibitors of RUNX1 Runt–CBFb-SMMHC binding, primary screen, biochemical, FRET, Cerulean-Runt, Venus-CBFb-SMMHC, uHTS | Runt-related transcription factor 1 (Homo sapiens) + Core-binding factor subunit beta … | Cerulean-Runt/Venus-CBFb-SMMHC FRET ratio 530/480, 1 h | inhibition, % at 20 µM | 220,000 tested, 0.74% active | AID 1434, 2008;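 active means mean inhibition across duplicate retests at 20 µM reaching about 50%, limit read from the data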;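 further: inhibitors lower the FRET ratio by blocking Runt binding to CBFb-SMMHC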
RanGTP-Imp inh: inhibitors of RanGTP-importin-beta interaction, primary screen, biochemical, FRET, CFP-Ran, YFP-importin-beta, homogeneous | Ran GTPase (GTP-bound) - importin-beta complex | cell-free CFP-Ran/YFP-importin-beta FRET ratio | inhibition, % (test concentration not listed) | 300,000 tested, 1.1% active | AID 2216, 2009;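 active means more than half of the replicate wells show a fall in the fluorescence ratio signal beyond about 16%, limit read from the data, passing the limit was not always enough; inconclusive means exactly half of the replicate wells pass the set limit; inactive means fewer than half of replicates pass the limit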
Hck Nef conf: retest of Hck:Nef kinase inhibitor hits, confirmation, biochemical, Z-Lyte FRET, 384-well, p-Tyr peptide counterscreen; shares compounds with Hck-Nef inh; Recombinant Hck-YEEI:Nef, Z-Lyte FRET kinase assay; calls only at 10 µM; 1,300 tested, 28% active; AID 463188, 2010;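 active means average inhibition of at least 50%, with Z-scores no higher than 3 in both the phospho-tyrosine peptide and fluorescence counterscreens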
Large screens that a line does not name were inactive (follow-up assays come after a bar, where shown).

CCOC(=O)Cc1c(C)c2c(O)cc(O)cc2oc1=O	Hck-Nef inh 50, Runt-SMMHC FRET 68 | Hck Nef conf inactive
COc1ccc(C2C=C(C)Nc3ncnn32)cc1 (centres undefined)	none (no result: Hck-Nef inh, Runt-CBFb FRET, Runt-SMMHC FRET)
COc1ccc(C2CC(=O)C3=C(C2)Nc2ccccc2N(C(=O)C2CC2)C3c2cccnc2)cc1OC (centres undefined)	none
Cc1ccccc1Nc1ncnc2c1cnn2-c1ccccc1	Hck-Nef inh 56 | Hck Nef conf active
COCCNC(=O)c1cnn2c(C(F)F)cc(-c3ccccc3)nc12	none (no result: RanGTP-Imp inh)
COc1cccc(C(=O)/C=C2\Sc3ccccc3N2C)c1	Hck-Nef inh 106, Runt-SMMHC FRET 55 | Hck Nef conf inactive
COc1ccc(C2C(C#N)=C(SC)NC3=C2C(=O)CC(C)(C)C3)cc1 (centres undefined)	none
O=C(/C=C/c1ccco1)Nc1ccccc1C(=O)O	Hck-Nef inh 55 | Hck Nef conf inactive
CCCCNC(=O)C(=O)N/N=C/c1ccc(OCC(=O)Nc2cccc(OC)c2)c(OC)c1	Hck-Nef inh 71 | Hck Nef conf active
CCC(=O)Oc1ccc2c(C)cc(=O)oc2c1C(=O)c1ccccc1	none
Cc1ccc(-c2csc(NC(=O)/C=C/c3ccco3)c2C(=O)O)cc1	Hck-Nef inh 52, RanGTP-Imp inh inconclusive
C/C(=N/NC(=O)c1cc2ccccc2cc1O)C1C(=O)c2ccccc2C1=O	Hck-Nef inh 82 | Hck Nef conf active
Cc1ccc(NC(=S)NC(=O)/C=C/c2ccco2)c(O)c1	Hck-Nef inh 85 | Hck Nef conf active
Cc1ccc[n+](-c2nc([O-])sc2C=O)c1	none (no result: RanGTP-Imp inh)
COc1cccc2cc(/C(=N/O)c3ccccc3)oc12	none
Cc1ccc(-c2nn(-c3ccccc3)cc2/C=C2\SC(=S)N(CC(=O)O)C2=O)cc1	Hck-Nef inh 58 | Hck Nef conf inactive
CSc1cccc(NC(=O)CNS(=O)(=O)c2ccccc2)c1	none (no result: Hck-Nef inh, Runt-CBFb FRET, Runt-SMMHC FRET)
CC(C)N1CCc2c(sc(NC(=O)c3ccc(S(=O)(=O)N4CCc5ccccc54)cc3)c2C(N)=O)C1	RanGTP-Imp inh 90
Nc1ccccc1Oc1c(F)c(F)c(Oc2ccccc2N)c(F)c1F	none
CCn1nc(NS(=O)(=O)c2ccc([N+](=O)[O-])cc2)c2cc3cccc(C)c3nc21	none (no result: Hck-Nef inh, Runt-CBFb FRET, Runt-SMMHC FRET)
O=[N+]([O-])c1ccccc1NC(=S)N/N=C/c1ccc(O)c(O)c1	Hck-Nef inh 87 | Hck Nef conf inactive
CCOC(=O)c1c(-c2ccsc2)csc1N	none
COc1cccc(C(=O)NCCS(=O)(=O)NC2CCCC2)c1	none (no result: Hck-Nef inh, Runt-CBFb FRET, Runt-SMMHC FRET)
OCCCNc1cc(-c2ccnc(Nc3cccc(Cl)c3)n2)ccn1	Hck-Nef inh 85 | Hck Nef conf active
COc1ccccc1CCNC(=O)C(=O)NCC1CCCN1S(=O)(=O)c1ccccc1 (centres undefined)	none (no result: Hck-Nef inh, Runt-CBFb FRET, Runt-SMMHC FRET)
CCOC(=S)SCc1cn2ccc(C)cc2n1	RanGTP-Imp inh 21
Cc1c(N=C2C=CC(=O)c3ccccc32)c(=O)n(-c2ccccc2)n1C	Hck-Nef inh 51 | Hck Nef conf inactive
COc1ccc2nc3c(cc2c1)c(NC(=O)C1CCCO1)nn3CC(C)C (centres undefined)	Hck-Nef inh 59, Runt-SMMHC FRET 61, RanGTP-Imp inh 119 | Hck Nef conf inactive
CCOCCCNC(=O)c1c(N)n(-c2ccc3c(c2)OCO3)c2nc3ccccc3nc12	RanGTP-Imp inh 133
CN(C)C(=O)[C@H]1C[C@H]1[C@@H](O)[C@H](CO)NC(=O)[C@H](Cc1ccccc1)NC(=O)OC(C)(C)C	none (no result: Hck-Nef inh, Runt-CBFb FRET, Runt-SMMHC FRET)
Cc1ccc(S(=O)(=O)N2CCN(C(=O)C3CCN(C(=O)c4ccc(F)cc4)CC3)CC2)c(C)c1	none (no result: Hck-Nef inh, Runt-CBFb FRET, Runt-SMMHC FRET)
COC(=O)N/N=C/c1ccc(-c2ccc(Cl)cc2Cl)o1	none
O=C1CN(C(=O)COC(=O)/C=C/c2ccco2)c2ccccc2N1	Hck-Nef inh 53, RanGTP-Imp inh inconclusive | Hck Nef conf inactive
COc1ccc(CC(=O)Nc2cccc(-c3ccc4nncn4n3)c2)cc1OC	none
COc1cc2ncnc(NCc3ccccc3C)c2cc1OC	none
